Experimental data as given in ChEMBL document CHEMBL4706601, “The endocannabinoid system dual-target ligand N-cycloheptyl-1,2-dihydro-5-bromo-1-(4-fluorobenzyl)-6-methyl-2-oxo-pyridine-3-carboxamide improves disease severity in a mouse model of multiple sclerosis” (Eur J Med Chem, 2020).
Calls of active or inactive are those of the source. The rule behind the calls is not given here.

How the values were obtained:
[1] = target: Cannabinoid receptor 1 (Homo sapiens, UniProt P21554); experiment: Antagonist activity at human CB1R expressed in CHO cell membranes preincubated for 30 mins followed by GTPgammaS addition and measured after 90 mins by [35S]GTPgammaS assay; type: functional, Membrane
Summary of the method: (§1)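 In-house CHO membranes expressing hCB1 or hCB2 (10 µg) in 50 mM Tris-HCl, 3 mM MgCl2, 0.2 mM EDTA, 100 mM NaCl, 0.5% fatty-acid-free BSA, pH 7.4, with 10 μM GDP and 0.1 nM [35S]GTPγS. Incubated 90 min at 30 °C; antagonist pre-incubated 30 min. Nonspecific binding with 10 μM GTPγS; bound label by filtration and counting; ≥3 experiments in triplicate.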

[2] = target: T1, Cannabinoid receptor 2 (Homo sapiens, UniProt P34972); experiment: Antagonist activity at human CB2R expressed in CHO cell membranes preincubated for 30 mins followed by GTPgammaS addition and measured after 90 mins by [35S]GTPgammaS assay; type: functional, Membrane; summary of the method: as §1
[3] = target: T1, Cannabinoid receptor 2; experiment: (§2) Competitive antagonist activity at human CB2R expressed in CHO cell membranes assessed as N-cycloheptyl-1,2-dihydro-5-bromo-1-(4-fluoro benzyl)-6-methyl-2-oxo-pyridine-3-carboxamide Emax at 100 nM preincubated with compound for 30 mins followed by GTPgammaS addition and measured after 90 mins by [35S]GTPgammaS assay (reference value: 210%); type: functional; conditions: Membrane, filed as antagonist, time 120.0 min
[4] = target: T1, Cannabinoid receptor 2; experiment: as §2, with “300” for “100”; type: functional; conditions: Membrane, filed as antagonist, time 120.0 min
Summary of the method: (§3)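 hCB2 CHO membranes in GTPγS buffer (10 μM GDP, 0.1 nM [35S]GTPγS, pH 7.4) pre-incubated 30 min with antagonist at 300 nM or 1 µM, then agonist or inverse agonist concentration series, 90 min at 30 °C. EC50 and Emax reported with 95% CI; Schild analysis; controls CP55,940 100 nM and AM630 1 μM; ≥3 experiments in triplicate.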

[5] = target: T1, Cannabinoid receptor 2; experiment: as §2, with “1000” for “100”; type: functional; conditions: Membrane, filed as antagonist, time 120.0 min; summary of the method: as §3
[6] = target: T1, Cannabinoid receptor 2; experiment: Non-competitive antagonist activity at human CB2R expressed in CHO cell membranes assessed as N-cycloheptyl-1,2-dihydro-1-(4-fluorobenzyl)-6-methyl-2-oxo-5-phenyl-pyridine-3-carboxamide Emax at 100 nM preincubated with compound for 30 mins followed by GTPgammaS addition and measured after 90 mins by [35S]GTPgammaS assay (reference value: -49.9%); type: functional; conditions: Membrane, filed as antagonist, time 120.0 min
Summary of the method: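 hCB2 membranes from stably transfected CHO cells (10 µg) pre-incubated 30 min with antagonist, then an inverse-agonist concentration series added. Buffer: 50 mM Tris-HCl, 3 mM MgCl2, 0.2 mM EDTA, 100 mM NaCl, 0.5% fatty-acid-free BSA, pH 7.4, with 10 µM GDP and 0.1 nM [35S]GTPγS. Incubated 90 min at 30 °C, then filtered. Non-specific binding measured with 10 µM GTPγS. Emax given with 95% CI; at least 3 experiments, each in triplicate.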

[7] = target: T1, Cannabinoid receptor 2; experiment: (§4) Competitive antagonist activity at human CB2R expressed in CHO cell membranes assessed as rightward shift of N-cycloheptyl-1,2-dihydro-5-bromo-1-(4-fluoro benzyl)-6-methyl-2-oxo-pyridine-3-carboxamide-induced GTPgammaS binding by measuring fold change in N-cycloheptyl-1,2-dihydro-5-bromo-1-(4-fluoro benzyl)-6-methyl-2-oxo-pyridine-3-carboxamide EC50 at 100 nM preincubated with compound for 30 mins followed by GTPgammaS addition and measured after 90 mins by [35S]GTPgammaS assay; type: functional; conditions: Membrane, time 120.0 min
[8] = target: T1, Cannabinoid receptor 2; experiment: as §4, with “1000” for “100”; type: functional; conditions: Membrane, time 120.0 min; summary of the method: as §3
[9] = target: Cannabinoid receptor 2 (Mus musculus) (UniProt P47936); experiment: Agonist activity at CB2R in LPS induced mouse BV2 cells assessed as IL-1beta secretion at 10 uM preincubated for 30 mins followed by LPS stimulation for 4 hrs by ELISA (reference value: 734.3 +/-35.1%); type: cell-based; conditions: BV-2, filed as agonist, time 270.0 min
Summary of the method: (§5)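 BV-2 murine microglia grown in high-glucose DMEM with 10% FBS. Treatments in FBS-free medium: test agonist 10 μM for 30 min, then LPS 5 μg/ml for 4 h; SR144528 10 μM given 15 min before agonist. DMSO ≤0.1% final. Medium spun 10 min at 1000×g; IL-1β, IL-6, IL-10 quantified by ELISA; three independent experiments in duplicate.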

[10] = target: Cannabinoid receptor 2 (Mus musculus) (UniProt P47936); experiment: Agonist activity at CB2R in LPS induced mouse BV2 cells assessed as IL-6 secretion at 10 uM preincubated for 30 mins followed by LPS stimulation for 4 hrs by ELISA (reference value: 764.7 +/-22.9%); type: cell-based; conditions: BV-2, filed as agonist, time 270.0 min; summary of the method: as §5
[11] = target: T1, Cannabinoid receptor 2; experiment: Agonist activity at human CB2R expressed in CHO cell membranes after 90 mins by [35S]GTPgammaS assay; type: functional, Membrane; summary of the method: as §1
[12] = target: Cannabinoid receptor 2 (Mus musculus) (UniProt P47936); experiment: Agonist activity at CB2R in LPS induced mouse BV2 cells assessed as reduction in IL-6 secretion at 10 uM preincubated with CB2R antagonist, SR144528 for 15 mins followed by compound additon for 30 mins after LPS stimulation for 4 hrs by ELISA; type: cell-based; conditions: BV-2, time 270.0 min; summary of the method: as §5
[13] = tested on: Mus musculus; experiment: (§6) Antinociceptive activity in orally dosed CD-1 albino mouse model of oxaliplatin-induced neuropathic pain assessed as decrease in pain-related behaviour treated on day 15 post oxaliplatin treatment and measured after 15 to 75 mins post dose by cold plate test; type: functional, organism-based; conditions: dose 5-50 mg/kg, time 15-75 min
Summary of the method: (§7)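 Male CD-1 mice (22-25 g) given oxaliplatin 2.4 mg/kg i.p. in 5% glucose on days 1-2, 5-9, 12-14; tested day 15. Compound in 1% carboxymethylcellulose orally at 5, 10, 20, 50 mg/kg. Cold plate licking latency at 15, 30, 45, 60, 75 min post dose. Selective CB1R and CB2R antagonists co-tested. 16 mice per treatment across 2 sessions; one-way ANOVA with Bonferroni.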

[14] = tested on: Mus musculus; experiment: Antiinflammatory activity in MOG (35 to 55 residues)/pertussis toxin-induced experimental autoimmune encephalomyelitis C57BL/6J mouse model assessed as improvement in late stage disease severity at 10 mg/kg, ip dosed once daily for 20 days starting from day 10 to 16 post immunization and measured at day 10 to 19 post treatment; type: functional, organism-based; conditions: time 10-19 day
Summary of the method: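 Active EAE in mice: 200 µg MOG35-55 in CFA (4 mg/ml M. tuberculosis) s.c. at hips and tail root, plus pertussis toxin 300 ng i.p. after immunization and 48 h later. Daily i.p. dosing (DMSO vehicle) for 20 days from each mouse's onset (day 10–16); onset = day 1. Daily clinical score; multiple t-tests with Holm-Sidak.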

[15] = tested on: Mus musculus; experiment: In vivo agonist activity at CB1R in C57BL/6J mouse assessed as functional CB1R level in brain at 10 mg/kg, ip after 20 days by [35S]GTPgammaS assay; type: organism-based; conditions: time 20.0 day
Summary of the method: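 After 20 days of EAE treatment, half-brain membranes (20 µg) pre-incubated 30 min at 37 °C with adenosine deaminase 0.5 units/mL, 30 μM GDP, 0.2 nM [35S]GTPγS at pH 7.4. Stimulated by CP55,940 1 μM, SR141716A 1 μM, both, or vehicle for 1 h at 30 °C; nonspecific with 10 μM GTPγS; expressed as % of vehicle control.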

[16] = tested on: Mus musculus; experiment: as §6, with “in” for “in orally dosed”, “behaviour by measuring efficacy onset and time duration at 5 to 50 mg/kg, po” for “behaviour”; type: functional; conditions: dose 5-50 mg/kg; time 15-75 min; summary of the method: as §7

Sequence of Cannabinoid receptor 2 (Mus musculus) (P47936 whole entry): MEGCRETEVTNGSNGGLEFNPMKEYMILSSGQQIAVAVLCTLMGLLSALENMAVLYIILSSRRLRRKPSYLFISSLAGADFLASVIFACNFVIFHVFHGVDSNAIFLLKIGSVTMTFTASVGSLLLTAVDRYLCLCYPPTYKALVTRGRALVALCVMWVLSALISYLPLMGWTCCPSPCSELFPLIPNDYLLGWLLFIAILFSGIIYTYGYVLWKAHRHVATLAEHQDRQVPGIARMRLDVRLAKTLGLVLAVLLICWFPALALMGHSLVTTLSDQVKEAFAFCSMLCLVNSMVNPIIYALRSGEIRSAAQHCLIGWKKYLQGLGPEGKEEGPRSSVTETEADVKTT
T1 sequence (P34972 whole entry): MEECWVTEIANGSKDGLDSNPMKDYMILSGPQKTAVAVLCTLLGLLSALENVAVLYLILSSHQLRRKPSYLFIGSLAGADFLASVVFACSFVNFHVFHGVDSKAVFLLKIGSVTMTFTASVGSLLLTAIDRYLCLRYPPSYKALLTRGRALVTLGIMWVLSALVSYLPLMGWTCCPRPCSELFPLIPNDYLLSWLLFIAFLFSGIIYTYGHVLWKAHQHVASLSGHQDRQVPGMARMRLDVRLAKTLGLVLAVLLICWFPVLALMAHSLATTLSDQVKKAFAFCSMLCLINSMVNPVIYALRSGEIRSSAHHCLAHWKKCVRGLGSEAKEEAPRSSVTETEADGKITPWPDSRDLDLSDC
Sequence of Cannabinoid receptor 1 (P21554 whole entry): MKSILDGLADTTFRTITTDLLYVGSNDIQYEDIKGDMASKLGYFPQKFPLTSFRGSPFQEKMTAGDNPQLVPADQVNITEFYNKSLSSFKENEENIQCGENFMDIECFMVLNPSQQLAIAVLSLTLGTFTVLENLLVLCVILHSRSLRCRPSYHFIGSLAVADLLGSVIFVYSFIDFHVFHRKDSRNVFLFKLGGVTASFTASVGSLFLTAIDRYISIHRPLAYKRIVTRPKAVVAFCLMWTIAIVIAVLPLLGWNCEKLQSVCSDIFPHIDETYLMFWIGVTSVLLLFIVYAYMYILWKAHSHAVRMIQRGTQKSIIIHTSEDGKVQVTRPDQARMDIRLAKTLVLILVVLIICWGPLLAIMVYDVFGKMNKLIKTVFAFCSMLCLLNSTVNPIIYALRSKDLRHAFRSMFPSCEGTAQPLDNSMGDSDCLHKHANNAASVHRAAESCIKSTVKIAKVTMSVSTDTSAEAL

SMILES | EC50 [1] | EC50 [2] | Emax [3] | Emax [4] | Emax [5] | Emax [6] | fold change (FC) [7] | fold change (FC) [8] | Activity [9] | Activity [10] | EC50 [11] | Activity [12] | Activity [13] | Activity [14] | Activity [15] | Time [16]
COc1ccc(-c2cc(C(=O)NC3CCCCCC3)c(=O)n(Cc3ccc(F)cc3)c2C)cc1 | 270 nM | 170 nM | 219% | 209% | 208% | -36.3% | 8 | 70 |  |  |  |  |  |  |  | 
Cc1c(Br)cc(C(=O)NC2CCCCCC2)c(=O)n1Cc1ccc(F)cc1 |  |  |  |  |  |  |  |  | 24.6% | 27.8% | 11.6 nM | inactive | Dose-dependent effect | Active | inactive | 15 min
